PMC5197073 (Theranostics, 2017)

Key:
[1] = Intratumoral drug concentration and distribution by MALDI-MSI in C26 tumors; assay type: in vivo, mouse; details: for intratumoral drug distribution (MALDI-MSI): C26 tumors, 100 mg/kg p.o. for two weeks
[2] = Intratumoral drug concentration and distribution by MALDI-MSI in C38 tumors; assay type: in vivo, mouse; details: 100 mg/kg p.o. for two weeks
[3] = test system: C38 mouse colorectal carcinoma; assay: In vivo growth inhibition of s.c. C38 tumors; details: C57Bl/6 mice, 100 mg/kg p.o. 5 times a week for two weeks; vs vehicle; P=0.0048
Procedure, shortened: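 C38 fragments, kept by serial s.c. passage, cut into 5×5×5 mm cubes and implanted into the backs of anaesthetised 8-week-old female C57Bl/6 mice. Dosing started on day 13, once daily by feeding tube, 5 days/week. Vehicle was 2% carboxymethylcellulose with 2 mg/mL methyl-4-hydroxybenzoate, also given to controls. Calipers were used three times weekly, with volume = length × width² × π/6.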

C38 tumors = assay: Microvessel areas; assay type: in vivo, mouse; details: C38 model, 100 mg/kg p.o. for two weeks; P<0.03
desmin = assay: Pericyte desmin expression in C26 tumors; assay type: in vivo, mouse; details: C26 model, 100 mg/kg p.o. for two weeks; sunitinib P=0.0135, motesanib P<0.05
C26 tumors = assay: Intratumoral hypoxia; assay type: in vivo, mouse; details: C26 model, 100 mg/kg p.o. for two weeks; P=0.0152
PDGFRβ = details: ref [18]; cited from earlier work
[4] = test system: C38 mouse colorectal carcinoma; details: C57Bl/6 mice; previously published study; ref [38]; cited from earlier work

SMILES	intratumoral drug distribution (MALDI-MSI) [1]	intratumoral drug distribution (MALDI-MSI) [2]	intratumoral drug concentration vs untreated controls ([2]; P=0.0006)	intratumoral vatalanib concentration ([2]; C57Bl/6 mice, P=0.0025 vs C26) [µmol/mL]	C38 tumor growth inhibition [3]	intratumoral microvessel areas (antivascular/antiangiogenic effect) (C38 tumors)	pericyte desmin expression (desmin)	rank of intratumoral concentration among the five RTKIs ([1]; mouse, in vivo, po, 100 mg/kg)	intratumoral hypoxia (C26 tumors)	IC50 value against PDGFRβ, rank among the tested RTKIs (PDGFRβ)	C38 tumor burdens [4]
CC1(C)CNc2cc(NC(=O)c3cccnc3NCc3ccncc3)ccc21 [motesanib]	inhomogeneous	trace-level	–	–	no significant tumor growth inhibitory	no significant	significantly decreased	–	–	–	–
Cc1ccc(Nc2nccc(N(C)c3ccc4c(C)n(C)nc4c3)n2)cc1S(N)(=O)=O [pazopanib]	inhomogeneous	trace-level	–	–	no significant tumor growth inhibitory	no significant	–	–	–	–	–
CCN(CC)CCNC(=O)c1c(C)[nH]c(/C=C2\C(=O)Nc3ccc(F)cc32)c1C [sunitinib]	homogeneously distributed	well-distributed	–	–	significant antitumor	significant	suppressed	highest values	significantly increased	lowest IC50 value	–

More lines, main results first:

intratumoral drug distribution (MALDI-MSI) [1]	intratumoral drug distribution (MALDI-MSI) [2]	intratumoral drug concentration vs untreated controls ([2]; P=0.0006)	intratumoral vatalanib concentration ([2]; C57Bl/6 mice, P=0.0025 vs C26) [µmol/mL]	SMILES	C38 tumor growth inhibition [3]	intratumoral microvessel areas (antivascular/antiangiogenic effect) (C38 tumors)	pericyte desmin expression (desmin)	rank of intratumoral concentration among the five RTKIs ([1]; mouse, in vivo, po, 100 mg/kg)	intratumoral hypoxia (C26 tumors)	IC50 value against PDGFRβ, rank among the tested RTKIs (PDGFRβ)	C38 tumor burdens [4]
Only traces	trace-level	–	–	CNC(=O)c1cc(Oc2ccc(NC(=O)Nc3ccc(Cl)c(C(F)(F)F)c3)cc2)ccn1 [sorafenib]	no significant tumor growth inhibitory	no significant	–	–	–	–	–
Only traces	well-distributed	significantly higher	0.116	Clc1ccc(Nc2nnc(Cc3ccncc3)c3ccccc23)cc1 [vatalanib]	robust and significant growth-inhibitory effect	significant decrease	–	–	–	–	significantly decreased
